Experimental data published in paper PMC4362967 (Chemistry & biology, 2015).
Where a SMILES comes first, the peptide text is derived from it. [ ]: non-standard residue; d: D form.

What was measured:
G. mellonella = G. mellonella survival assay, uninfected; settings: in vivo
[1] = test system: P. aeruginosa PA14 biofilms; test: Flow cell biofilm assay with confocal microscopy; assay type: cell-based, Pseudomonas aeruginosa
Summary of the method: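 P. aeruginosa PA14 biofilms grown at 37°C in BM2 glucose minimal medium in flow chambers (1 × 4 × 40 mm channels). […] For eradication, test compound was first added after 2 days of growth. Cells were stained with LIVE/DEAD BacLight and imaged by confocal microscopy.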

[2] = test system: Klebsiella pneumoniae mature biofilms; test: Flow cell biofilm assay with confocal microscopy; assay type: cell-based; settings: top FIC combination, added at day 2
Summary of the method: (§1)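 Biofilms grown at 37°C in BM2 glucose minimal medium in flow chambers (1 × 4 × 40 mm channels) for 72 h. Test compound, antibiotic or both were added to the flow-through medium at day 2 of biofilm formation. Combination levels were taken from checkerboard FIC results, with peptide levels lowered in some cases. Cells were stained with LIVE/DEAD BacLight and imaged by confocal microscopy with 3D reconstruction.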

[3] = test system: A. baumannii mature biofilms; test: Flow cell biofilm assay with confocal microscopy; assay type: cell-based, Acinetobacter baumannii; settings: 0.8 μg/ml DJK-5 with tobramycin, added at day 2
Summary of the method: as §1

P. aeruginosa PAO1 = test: C. elegans survival assay, infected; assay type: in vivo, Caenorhabditis elegans; settings: peptide 20 μg/ml, 25°C, average ± SD, n ≥ 12
[4] = test system: S. enterica mature biofilms; test: Flow cell biofilm assay with confocal microscopy; assay type: cell-based, Salmonella enterica; settings: top FIC combination, added at day 2
Summary of the method: as §1

E. coli mature biofilms = test: Flow cell biofilm assay with confocal microscopy; assay type: cell-based, Escherichia coli; settings: top FIC combination, added at day 2
Summary of the method: as §1

P. aeruginosa = settings: free swimming (planktonic) cells; ref Overhage et al, 2008; cited from earlier work
P. aeruginosa biofilm = settings: relative to MIC; ref Overhage et al, 2008; cited from earlier work

CC[C@@H](C)[C@@H](NC(=O)[C@@H](C)NC(=O)[C@@H](CCCNC(=N)N)NC(=O)[C@@H](Cc1c[nH]c2ccccc12)NC(=O)[C@@H](CCC(N)=O)NC(=O)[C@H](N)C(C)C)C(=O)N[C@H](CCCNC(=N)N)C(=O)N[C@@H](C(=O)N[C@H](CCCNC(=N)N)C(=O)N[C@@H](C(=O)N[C@@H](C(=O)N[C@H](CCCNC(=N)N)C(N)=O)[C@H](C)CC)C(C)C)C(C)C [DJK5] (H-[dV][dQ][dW][dR][dA][dI][dR][dV][dR][dV][dI][dR]-NH2; N-terminus and C-terminus assumed)
G. mellonella survival (%) 24h No infection (G. mellonella): 100 ± 0%
G. mellonella survival (%) 48h No infection (G. mellonella): 100 ± 0%
biofilm inhibition in flow cells, combination with ciprofloxacin ([1]; 0.1 μg/ml of DJK-5 with 0.04 μg/ml of ciprofloxacin, added at day 0, 3 days): complete biofilm inhibition
eradication of 2-day-old biofilms, combination with ciprofloxacin ([1]; top FIC combination, added at day 2, P. aeruginosa PA14): much more limited dispersal but triggered cell death in remaining cells
eradication of 2-day-old biofilms, combination with ciprofloxacin [2]: eradication
eradication of 2-day-old biofilms, combination with tobramycin [3]: eradication
C. elegans survival (%) 24h P. aeruginosa PAO1 (P. aeruginosa PAO1; 24 h post infection): 99 ± 2 %
C. elegans survival (%) 48h post infection P. aeruginosa PAO1 (P. aeruginosa PAO1; 48 h post infection): 96 ± 4 %
eradication of 2-day-old biofilms, combination with ceftazidime [4]: eradication
eradication of 2-day-old biofilms, combination with ceftazidime (E. coli mature biofilms): not synergistic

LL-37: the human peptide LL-37, cationic host defense peptide
MIC (P. aeruginosa): > 64 µg/mL
concentration active against P. aeruginosa biofilms (P. aeruginosa biofilm): one sixteenth the MIC
